We go through 10 compounds from article PMC3846926 (Neuropharmacology, 2010).

Entries after “also recorded” stand apart in the source; their conditions may differ.

Assay [1] deals with ENaC channels expressed in oocytes. The experiment in a line: ENaC current in Xenopus oocytes, two-electrode voltage clamp. Type of assay: cell-based. The conditions noted are these: 100 µM; for effect on ENaC activities: oocytes; for relative current of ENaC with compound: relative to control without diarylamidine, holding -70 mV. An outline of the steps: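 Defolliculated (collagenase, 60–120 min) stage V–VI Xenopus laevis oocytes were injected with 1 ng ENaC α/β/γ cRNA and kept 3 days at 19 °C in low-Na+ ringer. Two-electrode voltage clamp at −70 mV, 22–26 °C, in ringer pH 7.4. Amiloride superfusion was replaced by amiloride-free solution, then test compound (100 µM) was applied without amiloride. Amiloride-sensitive current recorded at 1 kHz.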
(In general: In two-electrode clamp one electrode senses voltage and the other passes current.)

Assay [2] concerns ASIC currents in cultured hippocampal neurons. Kind of assay: ASIC currents in primary cultured hippocampal neurons, whole-cell voltage clamp. Type of assay: cell-based, mouse. The conditions noted are these: for Inhibition (potency), grade in words: diarylamidines of Table 1, cultured hippocampal neurons; for effect on rates of desensitization of ASIC currents: sub-maximal concentrations.

The target in the next assay is T1, ASIC1a (Rattus norvegicus, UniProt P55926).
T1 sequence (P55926 1-526): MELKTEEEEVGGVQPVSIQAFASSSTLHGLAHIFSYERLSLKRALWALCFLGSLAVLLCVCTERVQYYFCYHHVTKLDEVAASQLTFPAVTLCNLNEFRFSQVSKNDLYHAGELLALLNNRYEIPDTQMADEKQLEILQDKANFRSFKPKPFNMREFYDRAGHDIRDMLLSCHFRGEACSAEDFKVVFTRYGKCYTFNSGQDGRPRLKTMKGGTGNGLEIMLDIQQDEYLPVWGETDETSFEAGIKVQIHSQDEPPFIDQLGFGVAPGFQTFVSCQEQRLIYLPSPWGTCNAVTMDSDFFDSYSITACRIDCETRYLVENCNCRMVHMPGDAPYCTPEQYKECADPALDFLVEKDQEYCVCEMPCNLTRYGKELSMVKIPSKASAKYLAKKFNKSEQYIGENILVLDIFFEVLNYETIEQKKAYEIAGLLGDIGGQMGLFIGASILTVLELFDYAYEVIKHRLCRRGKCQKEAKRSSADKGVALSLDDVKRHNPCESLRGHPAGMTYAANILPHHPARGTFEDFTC
Kind of assay: ASIC1a currents in oocytes. Format: cell-based. Conditions: 100 µM.

A further assay concerns ENaC. The conditions noted are these: read-out: IC50 on ENaC; very weak inhibition; ref Ugawa et al., 2007; cited from earlier work.
For the next assay, the system named is ASIC current. Conditions: Wu et al., 2004, cited from earlier work.
For a further assay, the target named is T2, homomeric ASIC1b (Rattus norvegicus, UniProt P55926).
T2 sequence (P55926 1-559 isoform P55926-3): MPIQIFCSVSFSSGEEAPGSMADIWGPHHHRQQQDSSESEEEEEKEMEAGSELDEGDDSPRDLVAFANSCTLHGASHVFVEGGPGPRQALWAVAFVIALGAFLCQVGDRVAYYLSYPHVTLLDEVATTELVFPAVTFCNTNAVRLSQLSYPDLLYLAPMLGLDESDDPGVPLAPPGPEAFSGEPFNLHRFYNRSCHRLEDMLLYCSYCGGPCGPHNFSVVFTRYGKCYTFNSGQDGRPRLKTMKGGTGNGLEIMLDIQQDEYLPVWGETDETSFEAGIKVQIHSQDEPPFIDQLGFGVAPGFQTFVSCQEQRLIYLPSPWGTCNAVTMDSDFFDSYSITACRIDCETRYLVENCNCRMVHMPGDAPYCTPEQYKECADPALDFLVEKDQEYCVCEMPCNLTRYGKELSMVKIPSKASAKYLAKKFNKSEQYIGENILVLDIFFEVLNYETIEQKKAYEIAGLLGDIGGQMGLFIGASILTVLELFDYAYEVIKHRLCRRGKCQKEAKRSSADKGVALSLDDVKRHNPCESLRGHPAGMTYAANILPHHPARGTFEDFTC
Kind of assay: ASIC1b current in transfected CHO cells, patch clamp. Type of assay: cell-based. Conditions: pH 6, read-out: inhibition of ASIC1b current. Put shortly: (§1)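 CHO cells in F12 with 10% fetal bovine serum, cotransfected at ~50% confluence with the individual ASIC subunit cDNA (1.8 µg) plus GFP DNA (0.2 µg) per dish. GFP-positive cells whole-cell patch-clamped 48–72 h after plating, held at −60 mV. Activating pH: 6.0 (ASIC1a, 1b), 5.0 (ASIC2a), 6.5 (ASIC3). Test compound perfused 2 min. Currents normalized to control; IC50 from logistic fit; mean ± S.E.M.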
(In general: The patch-clamp technique gives a direct electrical read-out from membranes.)

In another assay the target is T3, homomeric ASIC2a (Rattus norvegicus, UniProt Q62962).
T3 sequence (Q62962 1-512): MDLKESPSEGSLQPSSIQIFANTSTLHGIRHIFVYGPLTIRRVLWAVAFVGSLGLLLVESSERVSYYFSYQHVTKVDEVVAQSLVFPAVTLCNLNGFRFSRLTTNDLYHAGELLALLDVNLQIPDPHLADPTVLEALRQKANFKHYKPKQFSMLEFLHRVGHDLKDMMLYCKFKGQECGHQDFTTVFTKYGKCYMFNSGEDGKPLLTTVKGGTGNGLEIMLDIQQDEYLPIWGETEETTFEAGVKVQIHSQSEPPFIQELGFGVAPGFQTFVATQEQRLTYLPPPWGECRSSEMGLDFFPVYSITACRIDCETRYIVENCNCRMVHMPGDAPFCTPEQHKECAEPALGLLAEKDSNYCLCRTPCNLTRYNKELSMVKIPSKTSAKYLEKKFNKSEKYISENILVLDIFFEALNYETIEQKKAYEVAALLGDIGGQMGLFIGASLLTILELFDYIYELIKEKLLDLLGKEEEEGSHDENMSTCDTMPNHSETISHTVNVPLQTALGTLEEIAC
The experiment in a line: ASIC2a current in transfected CHO cells, patch clamp. Format: cell-based. The conditions noted are these: pH 5, read-out: inhibition of ASIC2a current. Put shortly: as §1

Another assay concerns the target T4, homomeric ASIC1a (Rattus norvegicus, UniProt P55926).
T4 sequence (P55926 1-526): T1 sequence (P55926 1-526)
The experiment in a line: ASIC1a current in transfected CHO cells, patch clamp. Type of assay: cell-based. An outline of the steps:
as §1

Assay [3] relates to cultured hippocampal neurons. Format: cell-based, mouse. The conditions noted are these: 10 µM, current clamp.
The target in another assay is T5, homomeric ASIC3 (Rattus norvegicus, UniProt O35240).
T5 sequence (O35240 1-533): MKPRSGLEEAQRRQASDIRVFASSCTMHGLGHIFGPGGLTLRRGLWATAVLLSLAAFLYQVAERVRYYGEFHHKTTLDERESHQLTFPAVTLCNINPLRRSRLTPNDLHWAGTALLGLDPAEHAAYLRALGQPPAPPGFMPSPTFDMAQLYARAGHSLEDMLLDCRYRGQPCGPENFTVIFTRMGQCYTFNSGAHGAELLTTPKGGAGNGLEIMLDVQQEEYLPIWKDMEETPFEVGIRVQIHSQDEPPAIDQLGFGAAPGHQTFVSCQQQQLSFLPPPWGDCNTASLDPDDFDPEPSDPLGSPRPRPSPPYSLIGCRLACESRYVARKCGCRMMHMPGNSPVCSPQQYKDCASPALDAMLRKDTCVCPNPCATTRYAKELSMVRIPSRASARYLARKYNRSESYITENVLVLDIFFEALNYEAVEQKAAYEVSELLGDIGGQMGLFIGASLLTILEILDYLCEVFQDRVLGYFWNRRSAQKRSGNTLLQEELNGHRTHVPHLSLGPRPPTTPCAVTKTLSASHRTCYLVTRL
The experiment in a line: ASIC3 current in transfected CHO cells, patch clamp. Type of assay: cell-based. The conditions noted are these: pH 6.5, read-out: inhibition of ASIC3 current. An outline of the steps:
as §1

[4] abbreviates: 200 µM, cultured hippocampal neurons.

As for `N=C(N)c1ccc(/C=C/c2ccc(C(=N)N)cc2O)cc1` [Hydroxystilbamidine], the “effect on ENaC activities” value in assay [1] (listed as HSB) was “did not inhibit”. In addition, in assay [1], the “relative current of ENaC with compound” value is reported as 1.02 ± 0.04. Also, in assay [2], inhibition was half-maximal at 1.5 µM (IC50); the “Inhibition (potency), grade in words” value was “Strong inhibition”; the “effect on rates of desensitization of ASIC currents” value (“effect on rates” for short) is reported as “did not have marked effects”.

Take `CC1(C)[C@@H](OC(=O)CCC(=O)O)CC[C@]2(C)[C@H]3C(=O)C=C4[C@@H]5C[C@@](C)(C(=O)O)CC[C@]5(C)CC[C@@]4(C)[C@]3(C)CC[C@@H]12` [Carbenoxolone]: the “effect on ASIC currents” value in assay [2] (setting [4]) was “failed to inhibit; also recorded: did not inhibit”.

`Cn1cc(NC(=O)c2cc(NC(=O)CN=C(N)N)cn2C)cc1C(=O)NCCC(=N)N` [Netropsin]: the “effect on ASIC currents” value in [2] (100 µM, cultured hippocampal neurons) is “did not inhibit”; in assay [2] (concentration not given) it was “without effect; also recorded: failed to inhibit”.

In the case of `N=C(N)c1ccc(-c2cc3ccc(C(=N)N)cc3[nH]2)cc1` [DAPI, 4′,6-diamidino-2-phenylindole], in [1], the “effect on ENaC activities” value is listed as “did not inhibit; also recorded: ineffective” and the “relative current of ENaC with compound” value amounted to 0.98 ± 0.04. Moreover, the “block of ASIC1a currents in oocytes” value on ASIC1a was “almost completely”. Besides, in assay [2], the “Inhibition (potency), grade in words” value is listed as “Strong inhibition” and the “effect on rates” value is “did not have marked effects”.

On to `N=C(N)c1ccc2cc(OC(=O)c3ccc(N=C(N)N)cc3)ccc2c1` [Nafamostat], for which the IC50 – broadly, the point on the concentration scale where inhibition reaches its midpoint – in the assay with ENaC is around 1000 µM.

With `N=C(N)c1ccc(OCCCCCOc2ccc(C(=N)N)cc2)cc1` [Pentamidine], in [1], the “effect on ENaC activities” value is “did not inhibit; also recorded: ineffective” and the “relative current of ENaC with compound” value turned out to be 1.02 ± 0.03. Also, on ASIC1a, the “block of ASIC1a currents in oocytes” value worked out at 77%. In assay [2], the “Inhibition (potency), grade in words” value was “Inhibition” and the “effect on rates” value is on record as “did not have marked effects”.

As for `N=C(N)NC(=O)c1nc(Cl)c(N)nc1N` [Amiloride], the 50% inhibitory concentration (IC50) in the assay on ASIC current (read-out: IC50 on ASIC current, ref Waldmann et al., 1997) is 10 to 20 µM. Further, the “concentration required to completely block the neuronal ASIC currents” value with ASIC current (ref Baron et al., 2002) is 200 to 500 µM. Moreover, the “effect on desensitization of ASIC current” value in assay [2] (amiloride 80 µM co-applied with pH 5.8) is on record as “did not accelerate; also recorded: little effect”. Besides, the “desensitization time constant of ASIC currents” value in assay [2] (amiloride 80 µM co-applied with pH 5.8, control 0.83 ± 0.15 s) is listed as 0.72 ± 0.14 s.

Regarding `O=C(Nc1cccc(C2=NCCN2)c1)Nc1cccc(C2=NCCN2)c1` [Imidocarb], the “inhibition of ASIC currents” value in assay [2] (setting [4]) is on record as “Inhibit 42 ± 7% at 200 µM”.

As for `Cc1ccc(C(=O)Nc2ccc(S(=O)(=O)O)c3cc(S(=O)(=O)O)cc(S(=O)(=O)O)c23)cc1NC(=O)c1cccc(NC(=O)Nc2cccc(C(=O)Nc3cc(C(=O)Nc4ccc(S(=O)(=O)O)c5cc(S(=O)(=O)O)cc(S(=O)(=O)O)c45)ccc3C)c2)c1` [suramin], the “effect on ASIC currents” value in [2] (500 µM, cultured hippocampal neurons) is “failed to inhibit”.

Regarding `N=C(N)c1ccc(/N=N/Nc2ccc(C(=N)N)cc2)cc1` [Diminazene], the “effect on ENaC activities” value in assay [1] is “did not inhibit; also recorded: ineffective”. For the same compound, the “relative current of ENaC with compound” value in assay [1] came to 1.11 ± 0.05. In addition, the inhibition (commonly the share of the control response that was lost under treatment) at 3 µM is 92 ± 0.5% at homomeric ASIC1b; 51 ± 6.1% at homomeric ASIC2a; 39 ± 3.8% at homomeric ASIC1a (CHO, pH 6, read-out: inhibition of ASIC1a current); 74 ± 0.6% on homomeric ASIC3. Further, on ASIC1a, the “block of ASIC1a currents in oocytes” value is “almost completely”. Also, the “desensitization time constant of ASIC currents” value in [2] (1 µM by perfusion, control 1.7 ± 0.2 s) is 0.4 ± 0.1 s; in assay [2] (diminazene 3 µM co-applied with pH 5.8, control 1.6 ± 0.3 s), 0.4 ± 0.1 s. The “Inhibition (potency), grade in words” value in [2] is “Strong inhibition”. At homomeric ASIC1a, this compound came in with an IC50 of around 3 µM. Besides, the “effect on low pH-induced depolarization and excitation” value in assay [3] was “dramatically attenuated; also recorded: markedly attenuated”.
